# Compound activity as filed in PubChem.
# Beta apoptosis: beta cell apoptosis inhibition. INS-1E cytokine-induced death, ATP luminescence, 48 h; percent of positive-control rescue, neutral wells zero. protection from apoptosis, % (no concentration beside the values). 300,000 compounds, 0.8% hits;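 active = Every replicate reaches about 75%, or at least half do and their mean reaches it too, limit read from the data; inconclusive = At least half of replicates reach the limit but their mean does not; inactive = Under half of replicates reach the limit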;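 note: higher means more ATP so stronger rescue from cytokine killing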
# T cruzi inh: blocks replication of Trypanosoma cruzi. T. cruzi beta-gal in NIH3T3, luminescence, 90 h. inhibition, % (test concentration not listed). 300,000 compounds, 1.4% hits;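 active = mean inhibition across valid replicates above about 55%, limit read from the data; inconclusive = mean below that limit but half or more replicates reach it; inactive = mean below it, under half of replicates reach it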;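 note: signal also drops with host cell toxicity which is not excluded here; higher percent means less beta-gal luminescence so fewer parasites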
#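 Test system: β-gal T. cruzi (Tulahuen C4) inside NIH/3T3 cells / Quantity: 5,000 cells/well / Measured by: luminescence from GalScreen with 0.05% NP40, read after 60 min / Medium: DMEM plus 2% FBS / Measure: parasite load inhibition, % / Reagent: Tulahuen C4 trypomastigotes, 5000/well / Schedule: co-culture of at least 90 h after 3 h attachment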
# CSC inhib: blocks cancer stem cells; 300,000 compounds, 1.1% hits; cancer stem cell-like cells viability, luminescence; inhibition, % at 7.5 µM; AID 2717; in the data active = inhibition above about 75%; inconclusive = no clear call, values can overlap the other calls; tested in HMLE shEcad cells
# SUMO Mot1 rescue: SUMOylation pathway inhibition by Mot1-301 growth rescue; 320,000 compounds, 1% hits; S. cerevisiae Mot1-301 growth rescue, ATP luminescence, 38.5C; percent above DMSO median, 100 means doubled; growth rescue, % at 18.8 µM; AID 2716;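 active = every valid replicate shows activation above 250% relative to neutral control wells; inactive = the rest, any valid replicate at or below 250%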
# WT yeast gro inh: growth inhibition of WT yeast, mitochondrial fusion screen | mitochondrial fusion phenotypic screen, WT strain | inhibition, % at 10 µM | 190,000 compounds, 2.1% hits | AID 1362; in the data active = inhibition above about 58%; tested in S. cerevisiae
# Efflux pump mplx: inhibitors of Candida antifungal efflux pumps expressed in yeast. inhibition, % at 10 µM. AID 485275. S. cerevisiae Candida pump triplex, Nile Red efflux. 330,000 compounds, 0.44% hits;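 active = plate passing quality check with inhibition over a set limit, or well fluorescence over plate mean plus 4 SD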;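 note: Nile Red retained in pooled yeast measured as flow cytometry median fluorescence; higher means more Nile Red kept so more efflux inhibition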
# A number is an active result; i = inactive; ? = inconclusive; nt = no result shown; + = active, no number. An excerpt weighted towards active compounds, which were near 4.8% of everything screened.
SMILES,Beta apoptosis,T cruzi inh,CSC inhib,SUMO Mot1 rescue,WT yeast gro inh,Efflux pump mplx
CCC1C/C(=C\c2cccnc2)C(=O)/C(=C/c2cccnc2)C1 (configuration not stated),nt,nt,nt,nt,64,nt
Cc1cc(C(=O)N/N=C/c2cc(Br)ccc2OC(=O)c2ccc(Br)cc2)n[nH]1,91,i,i,i,i,i
COc1ccc(NC2=Nc3ccccc3N3C2=Nc2c(c(C)nn2-c2ccc(C)cc2)C3c2cccnc2)cc1 (configuration not stated),i,i,i,i,i,i
CCOC(=O)c1c(C)[nH]c(C)c1S(=O)(=O)NCc1ccccc1OCC,i,i,i,i,nt,i
O=C(COC(=O)c1ncc(Cl)c(Cl)c1Cl)NC1CCCCCC1,i,i,i,i,nt,i
CCCCN(CCCC)c1nc(-c2ccncc2)nc2ccccc12,nt,i,101.1,i,nt,i
NC(N)=N/N=C/c1ccc(OCc2ccccc2Cl)cc1,i,69,105,i,62,i
c1nnc(NC2=NCCCCC2)s1,i,i,i,i,i,i
COc1ccc(N(C(=O)Cn2nnc(-c3ccc(C)o3)n2)C(C(=O)NC2CCCC2)c2ccncc2)cc1 (configuration not stated),i,i,i,i,nt,i
COc1ccc(C#Cc2c(-c3ccccc3)n(C)c3ccccc23)cc1,i,nt,nt,i,nt,i
O=C(NCCCCc1ccccc1)c1cc([N+](=O)[O-])cc([N+](=O)[O-])c1,i,63,i,i,nt,i
Oc1cccc(C(Nc2nccs2)c2ccc3cccnc3c2O)c1 (configuration not stated),77.2,91.6,110.0,i,i,i
Cc1ccc(S(=O)(=O)N2c3cc(C)ccc3OCC2C(C)(C)C)cc1 (configuration not stated),i,i,i,i,69,i
Cc1ccc(C)c(N2CCN(C(=O)c3ccc4c(c3)c(C)c(C)n4C)CC2)c1,i,i,82,i,nt,i
O=C(N/N=C/c1ccc(-c2cccc([N+](=O)[O-])c2)o1)c1cccs1,i,80,i,i,i,i
Cc1cccc2c(=O)cc(C)n(CC(N)=O)c12,i,i,i,i,nt,i
O=C(Cn1ncc(Cl)c(Cl)c1=O)N1CCN(Cc2ccccc2)CC1,nt,67,nt,nt,i,nt
CCCN1CCC(NC(=S)Nc2cccc(Cl)c2Cl)CC1,i,i,i,i,i,i
O=C(/C=C/c1cccc([N+](=O)[O-])c1)N(c1ccccn1)c1ccccn1,i,i,i,+,nt,i
c1cnc(N2CCN(Cc3c[nH]c4ccccc34)CC2)nc1,106,i,i,i,i,i
Cc1cc(C)n(CC(=O)NNC(=O)C2CC(=O)N(Cc3ccccc3Cl)C2)n1 (configuration not stated),i,i,i,i,nt,i
OC(CNCC1CCCO1)Cn1c2ccccc2c2ccccc21 (configuration not stated),i,i,i,i,i,i
Cc1ccc(-c2csc3ncnc(NCCN4CCOCC4)c23)cc1,i,i,i,i,i,i
CCN1CCN(Cc2ccc(NC(=O)c3ccc(C)c(NC(=O)c4c[nH]c5cc(C(F)(F)F)ccc5c4=O)c3)cc2C(F)(F)F)CC1,99,i,105,i,nt,nt
CC(=O)N1CCN(c2ccc(S(=O)(=O)NCCN(C(C)C)C(C)C)cc2[N+](=O)[O-])CC1,i,i,i,i,i,i
SMILES,Beta apoptosis,T cruzi inh,CSC inhib,SUMO Mot1 rescue,WT yeast gro inh,Efflux pump mplx
CCCCCCCn1c(=O)c(C(=O)OC)c(N)c2ccccc21,nt,i,i,i,nt,i
COc1ccc(-c2cc(C(=O)N3CCN(c4cccc(C)c4C)CC3)c3ccccc3n2)cc1OC,i,62.3,i,i,nt,i
CN(C)CCCn1c2c(c(SCC(=O)Nc3nccs3)nc1=O)CCC2,nt,i,i,i,nt,i
CCN1CCN(c2cc(C)c3cc(NC(=S)N4CCCC4)ccc3n2)CC1,i,i,i,i,i,i
CCc1c(C)sc(NC(=S)N2CC(C)OC(C)C2)c1C(=O)OC (configuration not stated),i,nt,i,i,64.5,i
COc1ccccc1CNC(=O)/C=C/c1ccc(S(=O)(=O)N2CCOCC2)cc1,i,i,i,i,i,i
O=[N+]([O-])c1ccccc1/C=C/C=N/n1c(-c2ccccc2)n[nH]c1=S,i,i,i,nt,61,i
CC1=NOC(=O)/C1=C/c1ccc(-c2ccc(Cl)cc2)o1,i,nt,i,i,75,i
O=c1c(Cl)c(N2CCN(c3ccc(F)cc3)CC2)cnn1C12CC3CC(CC(C3)C1)C2,i,63,i,i,i,i
O=C(/C=C/c1cccc([N+](=O)[O-])c1)Nc1ccccn1,i,i,i,nt,i,i
O=C(c1cc(-c2ccccc2)nc2ccccc12)N1CCc2ccccc2C1,i,i,i,i,71,i
O=[N+]([O-])c1ccc(N/N=C/c2cccc(O)c2O)cc1,i,i,96,317,nt,i
Fc1cccc(CSc2ccc(-c3ccc4c(c3)OCO4)nn2)c1,i,i,i,i,i,i
CC(Nc1nc(N2CCCCC2)nc2ccccc12)c1ccccc1 (configuration not stated),i,64,nt,i,i,i
Cc1cc(-c2sccc2Br)nc(-n2cccc2)n1,nt,i,nt,nt,69,nt
C/C(=N\NC(=O)c1cc(C2CC2)nc2ccccc12)c1ccc(O)cc1O,94.8,i,i,i,nt,i
CCCN(CCC)CCCNC(=S)Nc1ccc2nc(N3CCN(CC)CC3)cc(C)c2c1,i,i,i,i,i,i
CCSc1nc2sc3c(c2c(=O)[nH]1)CCCC3,i,i,i,i,i,i
CC1N(C)c2cc(NC(=O)c3cccs3)c(P(=O)(Nc3ccc([N+](=O)[O-])cc3)N3CCOCC3)cc2C1(C)C (configuration not stated),i,64,i,i,i,i
O=C(/C=C/c1ccc(F)cc1)NC(=S)NNC(=O)c1cnccn1,70,?,i,i,nt,i
CCCCOc1ccc(OC(=O)c2cccnc2)cc1,i,i,i,i,i,i
CN1[C@@H]2CC[C@H]1CC(OC(=O)C(CO)c1ccccc1)C2 (some centres not stated),i,i,i,i,i,i
Cc1cccc(NC(=O)c2ccc([N+](=O)[O-])s2)c1C,105.4,65.9,i,i,i,i
Cc1cc2c(cc1C)CSC(c1ccc3ccccc3c1O)SC2,i,i,i,i,i,i
CN1CCN(CC(O)(c2ccc(Cl)cc2)c2ccc(Cl)cc2)CC1,nt,i,i,i,82,i
COc1ccc(-c2cc(C(F)(F)F)n3ncc(C(=O)N4CCc5ccccc5C4)c3n2)cc1,i,63,i,i,i,i
CC(C)OC(=O)CC1C(=O)NCCN1C(=O)COc1ccc(C(C)(C)C)cc1 (configuration not stated),i,i,i,i,nt,i
CCCCCCCOc1ccc(OC(=O)c2cccnc2)cc1,i,56.8,95.5,i,i,i
O=C(NNC1=C(C(=O)C(F)(F)F)CCC1)c1ccc(Br)cc1,i,i,107,i,i,i
Cc1cc2c([nH]c3ccccc32)c(C)n1,i,i,i,i,nt,i
